Laboratory results: publication PMC9860122 (The Journal of Biological Chemistry, 2022)
Numbering of substitutions follows the chain as printed. Where two headings read alike, the source gives them in different places.

How the values were obtained:
NmeIPMSR32Q [1] = biological target: T1, NmeIPMSR32Q (Neisseria meningitidis serogroup B, UniProt Q9JZG1, R32Q); assay: Leu inhibition assay; type: biochemical
T1 sequence (Q9JZG1 1-517 R32Q): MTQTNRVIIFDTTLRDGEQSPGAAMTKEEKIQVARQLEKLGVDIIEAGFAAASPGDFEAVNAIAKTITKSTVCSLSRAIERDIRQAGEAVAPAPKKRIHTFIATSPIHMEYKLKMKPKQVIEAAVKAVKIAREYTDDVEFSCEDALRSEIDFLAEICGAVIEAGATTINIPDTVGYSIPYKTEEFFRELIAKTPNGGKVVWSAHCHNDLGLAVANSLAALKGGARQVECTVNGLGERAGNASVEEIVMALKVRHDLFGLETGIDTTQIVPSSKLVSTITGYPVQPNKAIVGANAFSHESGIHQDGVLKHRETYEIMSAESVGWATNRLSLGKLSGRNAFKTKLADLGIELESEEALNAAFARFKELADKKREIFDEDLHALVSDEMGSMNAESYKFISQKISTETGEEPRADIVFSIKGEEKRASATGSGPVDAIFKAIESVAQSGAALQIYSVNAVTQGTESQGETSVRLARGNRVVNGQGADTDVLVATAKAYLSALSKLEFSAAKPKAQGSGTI

NmeIPMSR470Q [2] = biological target: T2, NmeIPMSR470Q (Neisseria meningitidis serogroup B, UniProt Q9JZG1, R470Q); assay: Leu inhibition assay; type: biochemical
T2 sequence (Q9JZG1 1-517 R470Q): T1 sequence (Q9JZG1 1-517 R32Q) with Q32R, R470Q

NmeIPMS [3] = biological target: T3, NmeIPMS (Neisseria meningitidis serogroup B, UniProt Q9JZG1); assay: waterLOGSY NMR Leu binding assay
T3 sequence (Q9JZG1 1-517): T1 sequence (Q9JZG1 1-517 R32Q) with Q32R
Summary of the method: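 Leu titrated at 0, 50, 150, 250, 500 and 750 μM in 10 mM HEPES pH 8.0, 3 mM MgCl₂, 3 mM KCl, 10% D₂O. Each sample recorded first without enzyme, then with 10 μM untagged enzyme. ¹H spectra at 600 MHz, 25 °C, without a water flipback pulse. KD fitted from the isotherm of corrected waterLOGSY intensity change against ligand concentration.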

NmeIPMSR32Q^hetero = biological target: T4, NmeIPMSR32Q^hetero (Neisseria meningitidis serogroup B, UniProt Q9JZG1, R32Q); assay: waterLOGSY NMR Leu binding assay
T4 sequence (Q9JZG1 1-517 R32Q): T1 sequence (Q9JZG1 1-517 R32Q)
T4 sequence (Q9JZG1 1-517): T1 sequence (Q9JZG1 1-517 R32Q) with Q32R

NmeIPMSR32Q [4] = biological target: T1, NmeIPMSR32Q; assay: waterLOGSY NMR Leu binding assay
NmeIPMSR470Q^hetero = biological target: T5, NmeIPMSR470Q^hetero (Neisseria meningitidis serogroup B, UniProt Q9JZG1, R470Q); assay: waterLOGSY NMR Leu binding assay
T5 sequence (Q9JZG1 1-517 R470Q): T1 sequence (Q9JZG1 1-517 R32Q) with Q32R, R470Q
T5 sequence (Q9JZG1 1-517): T1 sequence (Q9JZG1 1-517 R32Q) with Q32R

NmeIPMSR470Q [5] = biological target: T2, NmeIPMSR470Q; assay: waterLOGSY NMR Leu binding assay
NmeIPMS [6] = biological target: T3, NmeIPMS; assay: DTP-coupled kinetic assay; type: biochemical; details: read-out: Km^KIV; WT NmeIPMS; apparent Km; AcCoA fixed at 300 μM; 25 °C, pH 7.5
Summary of the method: (§1)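 E. coli BL21(DE3)-expressed enzyme, TEV-cleaved and SEC-purified; variant homodimers taken as the StrepTrap flow-through. CoA release monitored with DTP at 324 nm (ε = 1.98 × 10⁴ l × M⁻¹ cm⁻¹), 25 °C. Mix: 100 μM DTP, 20 mM KCl, 20 mM MgCl₂, 3.0 × 10⁻² μM enzyme, 50 mM HEPES pH 7.5, started with α-KIV. One substrate held at 300 μM, the other varied.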

NmeIPMSR32Q [7] = biological target: T1, NmeIPMSR32Q; assay: DTP-coupled kinetic assay; type: biochemical; details: homodimer R32Q, apparent Km
Summary of the method: as §1

NmeIPMSR470Q [8] = biological target: T2, NmeIPMSR470Q; assay: DTP-coupled kinetic assay; type: biochemical; details: homodimer R470Q, apparent Km
Summary of the method: as §1

[9] = read-out: Km^KIV, AcCoA fixed at 300 μM
[10] = read-out: Km^AcCoA, α-KIV fixed at 300 μM

`CC(C)C[C@H](N)C(=O)O` [Leu, leucine] was tested, and the Ki (NmeIPMSR32Q [1]) was greater than 100 µM, the Ki (NmeIPMSR470Q [2]) was greater than 100 µM and the Kd (NmeIPMS [3]) was 376 ± 48 µM. The Kd (NmeIPMSR32Q^hetero) was 324 ± 65 µM, the Kd (NmeIPMSR32Q [4]) was 352 ± 37 µM and the Kd (NmeIPMSR470Q^hetero) was 370 ± 55 µM. It also gave a Kd (NmeIPMSR470Q [5]) of 386 ± 72 µM.
`CC(C)C(=O)C(=O)O` [KIV, α-ketoisovalerate] showed a Km (NmeIPMS [6]) of 37 ± 5 µM, a Km (NmeIPMSR32Q [7]; [9]) of 47 ± 3 µM and a Km (NmeIPMSR470Q [8]; [9]) of 53 ± 6 µM.
`CC(=O)SCCNC(=O)CCNC(=O)[C@H](O)C(C)(C)COP(=O)(O)OP(=O)(O)OC[C@H]1O[C@@H](n2cnc3c(N)ncnc32)[C@H](O)[C@@H]1OP(=O)(O)O` [AcCoA, acetyl-coenzyme A] showed a Km (NmeIPMSR32Q [7]; [10]) of 40 ± 5 µM and a Km (NmeIPMSR470Q [8]; [10]) of 48 ± 3 µM.
